Data published in ChEMBL document CHEMBL5712922, “Synergistic effects of type I PRMT and PARP inhibitors against non-small cell lung cancer cells” (Clin Epigenetics, 2021).
pIC50: −log10 of the molar value. Where a name gives a salt, the structure may show the parent alone. Calls of active or inactive are those of the source. The rule behind the calls is not given here.

Legend:
SK-LU-1 [1] = test: Antiproliferative against human SK-LU-1 cells expressing MTAP clone 1 assessed as […] treated for 7 days with replenishment of medium for every 48 hrs by MTT assay (reference value: 16.3 uM); format: functional, cell-based
A549 [2] = test: Antiproliferative against human A549 cells expressing MTAP clone 1 assessed as […] treated for 7 days with replenishment of medium for every 48 hrs by MTT assay (reference value: 4.4 uM); format: functional, cell-based
Procedure, shortened: (§1)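 Parental, empty-vector (pLoc) or MTAP-re-expressing lentiviral clone cells (blasticidin 3 µg/ml selected) seeded day 0; MS023 (0.2–2 μM final) and/or BMN-673 (0.3–50 nM final) or DMSO added after 16 h, replenished with medium every 48 h. Day 7: MTT reagent 3 h at 37 °C, solvent, absorbance 590 nm; triplicates; percent death = 1 − (treated/DMSO).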

A549 [3] = test: Induction of DNA damage in human A549 cells assessed as increase in stained cells at 2 uM for 7 days by gamma-H2AX analysis (reference value: 3.9%); format: functional; conditions: time 7 day
Procedure, shortened: (§2)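 A549 cells grown on coverslips under MTT treatment conditions (inhibitors replenished every 48 h) for 7 days with MS023 (0.2–2 µM) and/or BMN-673 (50 nM); fixed in 4% paraformaldehyde, Triton-permeabilized, stained with anti-γ-H2AX (1:1000, 16 h, 4 °C) and Alexa488 secondary, DAPI counterstain. ≥200 cells imaged; fraction with >5 foci reported; unpaired t tests.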

A549 [4] = test: Induction of DNA damage in human A549 cells at 2 uM for 7 days by gamma-H2AX analysis; format: functional, cell-based; conditions: time 7.0 day; procedure, shortened: as §2
HCC4006 [5] = test: Antiproliferative against human HCC4006 cells expressing MTAP clone 2 assessed as […] treated for 7 days with replenishment of medium for every 48 hrs by MTT assay (reference value: 0.24 uM); format: functional, cell-based; procedure, shortened: as §1
SK-LU-1 [6] = test: Antiproliferative against human SK-LU-1 cells expressing MTAP clone 2 assessed as […] treated for 7 days with replenishment of medium for every 48 hrs by MTT assay (reference value: 16.3 uM); format: functional, cell-based
A549 [7] = test: Antiproliferative against human A549 cells expressing MTAP clone 2 assessed as […] treated for 7 days with replenishment of medium for every 48 hrs by MTT assay (reference value: 4.4 uM); format: functional, cell-based
HCC4006 [8] = test: Antiproliferative against human HCC4006 cells expressing MTAP clone 1 assessed as […] treated for 7 days with replenishment of medium for every 48 hrs by MTT assay (reference value: 0.24 uM); format: functional, cell-based; procedure, shortened: as §1
A549 [9] = test: Induction of DNA damage in human A549 cells assessed as increase in stained cells at 0.2 uM for 7 days by gamma-H2AX analysis (reference value: 3.9%); format: functional; conditions: time 7 day; procedure, shortened: as §2
A549 [10] = test: Antiproliferative against human A549 cells assessed as reduction in cell viability at 16.5 uM for 24 hrs relative to control; format: functional
Procedure, shortened: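 A549 cells exposed to MS023 for 24 h in dose–response; viability read by flow cytometry with Viacount dye reagent distinguishing viable, pre-apoptotic and dead cells.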

A549 [11] = test: Synergistic antiproliferative activity against human A549 cells pretreated with MS023 for 24 hrs followed by compound addition at 10 uM measured after for 24 hrs relative to control; format: functional
Procedure, shortened: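 A549 seeded 20K/well; next day 16.5 μM MS023 or DMSO for 24 h, then 181 epigenetic library drugs at 10 μM for 24 h. Viability by Viacount flow cytometry after trypsinization; heat-killed well as total death control. Synergy Index = (monotherapy viability × MS023 viability effect)/combination viability; also synergy percentage (1 − 1/SI)×100.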

A549 [12] = test: Antiproliferative against human A549 cells assessed as viable cells pretreated with MS023 for 24 hrs followed by compound addition at 10 uM measured after for 24 hrs relative to control; conditions: A549, 24 h, read-out: Activity
PEO4 [13] = test: Antiproliferative activity against human PEO4 cells expressing BRCA2 mutant at 3.75 to 60 nM in presence of MS023; format: functional, cell-based; conditions: dose 3.75-60 nM
Procedure, shortened: (§3)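 PEO1 and PEO4 ovarian cells seeded 3,000/well; treated one day after plating with MS023 and/or BMN-673 or DMSO vehicle, medium with inhibitors replenished every 48 h. Six days after first treatment, nuclei stained with Hoechst 33342 (10 µg/ml final, 30 min) and counted by plate imaging; counts normalized to DMSO wells. Combination effect expressed as Bliss score.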

PEO1 [14] = test: Antiproliferative activity against BRCA2 deficient human PEO1 cells at 3.75 to 60 nM in presence of MS023; format: functional, cell-based; conditions: dose 3.75-60 nM; procedure, shortened: as §3
A549 [15] = test: Induction of DNA damage in human A549 cells assessed as increase in stained cells at 50 nM for 7 days in presence of MS023 by gamma-H2AX analysis (reference value: 3.9%); format: functional; conditions: time 7 day; procedure, shortened: as §2
A549 [16] = test: Induction of cell death in human A549 cells assessed as bliss energy score at 0.3 nM in presence of EPZ 15666 by viacount reagent based analysis; format: functional
A549 [17] = test: Antiproliferative against human A549 cells assessed as killed cells at 0.3 nM treated for 7 days in presence of MS023 with replenishment of medium for every 48 hrs by MTT assay relative to control; conditions: time 7 day
A549 [18] = test: Induction of DNA damage in human A549 cells at 50 nM in presence of MS023 for 7 days by gamma-H2AX analysis; format: functional, cell-based; conditions: time 7.0 day; procedure, shortened: as §2
A549 [19] = test: Induction of cell death in human A549 cells assessed as bliss energy score at 0.3 nM in presence of GSK 591 by viacount reagent based analysis; format: functional
A549 [20] = test: Induction of DNA damage in human A549 cells assessed as increase in stained cells at 50 nM for 7 days by gamma-H2AX analysis (reference value: 3.9%); format: functional; conditions: time 7 day; procedure, shortened: as §2
A549 [21] = test: Induction of DNA damage in human A549 cells at 50 nM for 7 days by gamma-H2AX analysis; format: functional, cell-based; conditions: time 7.0 day; procedure, shortened: as §2
PEO1 [22] = test: Antiproliferative activity against BRCA2 deficient human PEO1 cells assessed as bliss energy score at 3.75 to 60 nM in presence of MS023; format: functional; conditions: dose 3.75-60 nM; procedure, shortened: as §3
[23] = Antiproliferative activity against human PEO4 cells expressing BRCA2 mutant assessed as bliss energy score at 3.75 to 60 nM in presence of MS023; format: functional; conditions: dose 3.75-60 nM; procedure, shortened: as §3
PEO1 [24] = test: Antiproliferative activity against BRCA2 deficient human PEO1 cells at 3.75 to 60 nM; format: functional, cell-based; conditions: dose 3.75-60 nM; procedure, shortened: as §3
A549 [25] = test: Induction of DNA damage in human A549 cells assessed as increase in stained cells at 1 nM for 7 days by gamma-H2AX analysis (reference value: 3.9%); format: functional; conditions: time 7 day
PEO4 [26] = test: Antiproliferative activity against human PEO4 cells expressing BRCA2 mutant at 3.75 to 60 nM; format: functional, cell-based; conditions: dose 3.75-60 nM; procedure, shortened: as §3
A549 [27] = test: Antiproliferative against human A549 cells expressing MTAP clone 1 assessed as […] treated at 25 to 50 nM for 7 days in presence of MS023 with replenishment of medium for every 48 hrs by MTT assay relative to control; format: functional; design: scale not given: the % may be the effect or the level left; conditions: dose 25-50 nM, time 7 day
A549 [28] = test: Antiproliferative against human A549 cells expressing MTAP clone 2 assessed as […] treated at 25 to 50 nM for 7 days in presence of MS023 with replenishment of medium for every 48 hrs by MTT assay relative to control; format: functional; design: scale not given: the % may be the effect or the level left; conditions: dose 25-50 nM, time 7 day
A549 [29] = test: Induction of cell death in human A549 cells at 0.3 nM in presence of 2 uM MS023 by viacount reagent based analysis; format: functional

CC(C)Oc1ccc(-c2c[nH]cc2CN(C)CCN)cc1
pIC50 (SK-LU-1 [1]): 4.44
pIC50 (A549 [2]): 5.29
Activity (A549 [3]): 27.6%
Activity (A549 [4]): Active
pIC50 (HCC4006 [5]): 6.25
pIC50 (SK-LU-1 [6]): 4.39
pIC50 (A549 [7]): 4.87
pIC50 (HCC4006 [8]): 6.33
Activity (A549 [9]): 19.6%
Activity (A549 [10]): 23%

Cc1ccc(S(=O)(=O)O)cc1.NC(=O)c1cccc2cn(-c3ccc([C@@H]4CCCNC4)cc3)nc12
Activity (A549 [11]): 11%
viability at 10 µM (A549 [12]): 54.2%

COC1CCN(C(=O)c2cc(Cc3n[nH]c(=O)c4ccccc34)ccc2F)CC1 [AZD2461]
Activity (A549 [11]): 67%
viability at 10 µM (A549 [12]): 54.2%

NC(=O)c1ccc(I)c([N+](=O)[O-])c1 [INIPARIB]
Activity (A549 [11]): 15%
viability at 10 µM (A549 [12]): 54.2%

O=C(c1cc(Cc2n[nH]c(=O)c3ccccc23)ccc1F)N1CCN(C(=O)C2CC2)CC1 [OLAPARIB]
Activity (A549 [11]): 48%
viability at 10 µM (A549 [12]): 54.2%

CN(C)CC(=O)Nc1ccc2[nH]c(=O)c3ccccc3c2c1.Cl [PJ34]
Activity (A549 [11]): 21%
viability at 10 µM (A549 [12]): 54.2%

CN(C)Cc1ccc(S(=O)(=O)n2ccc(/C=C/C(=O)NO)c2)cc1 [RESMINOSTAT]
viability at 10 µM (A549 [12]): 54.2%

Oc1ccc(/C=C/c2cc(O)cc(O)c2)cc1 [RESVERATROL]
viability at 10 µM (A549 [12]): 54.2%

O=C(CCCCCCNC(=O)c1cnc(N(c2ccccc2)c2ccccc2)nc1)NO [RICOLINOSTAT]
viability at 10 µM (A549 [12]): 54.2%

Cc1nc(C(=O)NCC(=O)O)c(O)c2ccc(Oc3ccccc3)cc12 [ROXADUSTAT]
viability at 10 µM (A549 [12]): 54.2%

CNCc1ccc(-c2[nH]c3cc(F)cc4c3c2CCNC4=O)cc1 [RUCAPARIB]
Activity (A549 [11]): 24%
viability at 10 µM (A549 [12]): 54.2%

N#CC[C@H](C1CCCC1)n1cc(-c2ncnc3[nH]ccc23)cn1 [RUXOLITINIB]
viability at 10 µM (A549 [12]): 54.2%

CN1CCC(CNc2ccc3ncc(-c4cccc(OC(F)(F)F)c4)n3n2)CC1 [SGI-1776]
viability at 10 µM (A549 [12]): 54.2%

CC(NC(=O)c1ccccc1/N=C/c1c(O)ccc2ccccc12)c1ccccc1 (stereo not given) [SIRTINOL]
viability at 10 µM (A549 [12]): 54.2%

O=C(Nc1cccc(Cl)c1)Nc1ncc(CCNc2ncnc3ccsc23)s1 [SNS-314 MESYLATE]
viability at 10 µM (A549 [12]): 54.2%

O=C(O)CCCc1ccccc1 [SODIUM PHENYLBUTYRATE]
viability at 10 µM (A549 [12]): 54.2%

CC(=O)Nc1ccc(C(=O)Nc2ccccc2N)cc1 [TACEDINALINE]
viability at 10 µM (A549 [12]): 54.2%

CCS(=O)(=O)c1cccc(-c2cc(C(=O)NC3CCN(C)CC3)c(C)c3[nH]c4ncc(C)cc4c23)c1 [TAK-901]
viability at 10 µM (A549 [12]): 54.2%

Cn1ncnc1[C@H]1c2n[nH]c(=O)c3cc(F)cc(c23)N[C@@H]1c1ccc(F)cc1 [TALAZOPARIB]
Activity (PEO4 [13]): Active
Activity (PEO1 [14]): Active
Activity (A549 [15]): 69.5%
Activity (A549 [16]): 13.506
Activity (A549 [17]): >80%
Activity (A549 [18]): Active
Activity (A549 [19]): 19.892
Activity (A549 [20]): 40.4%
Activity (A549 [21]): Active
Activity (PEO1 [22]): 17.98
Activity [23]: 21.64
Activity (PEO1 [24]): Active
Activity (A549 [25]): 24.8%
Activity (PEO4 [26]): inactive
Activity (A549 [27]): 50%
Activity (A549 [28]): 50%
Activity (A549 [29]): Active

O=C(O)C(O)C(O)C(=O)O (stereo not given) [TARTARIC ACID]
viability at 10 µM (A549 [12]): 54.2%

C[C@@H]1CCN(C(=O)CC#N)C[C@@H]1N(C)c1ncnc2[nH]ccc12 [TOFACITINIB]
viability at 10 µM (A549 [12]): 54.2%

N[C@@H]1C[C@H]1c1ccccc1 [TRANYLCYPROMINE HYDROCHLORIDE]
viability at 10 µM (A549 [12]): 54.2%

CC(/C=C/C(=O)NO)=C\[C@@H](C)C(=O)c1ccc(N(C)C)cc1 [TRICHOSTATIN]
viability at 10 µM (A549 [12]): 54.2%

CCCC(CCC)C(=O)O [VALPROIC ACID]
viability at 10 µM (A549 [12]): 54.2%

C[C@]1(c2nc3c(C(N)=O)cccc3[nH]2)CCCN1 [VELIPARIB]
Activity (A549 [11]): 98%
viability at 10 µM (A549 [12]): 54.2%

O=C(CCCCCCC(=O)Nc1ccccc1)NO [VORINOSTAT]
viability at 10 µM (A549 [12]): 54.2%

C[C@H](NC(=O)/C(C#N)=C/c1cccc(Br)n1)c1ccccc1 [WP 1066]
viability at 10 µM (A549 [12]): 54.2%

O=c1ncccn1[C@@H]1O[C@H](CO)[C@@H](O)[C@H]1O [ZEBULARINE]
viability at 10 µM (A549 [12]): 54.2%
